Experimental data reported in ChEMBL document CHEMBL1121573, “2-(Aminomethyl)phenols, a new class of saluretic agents. 1. Effects of nuclear substitution” (J Med Chem, 1980).

Assays:
Canis familiaris [1] = assay: Salidiuretic activity in dog following i.v. dosing at 5 mg/kg; format: functional, Canis lupus familiaris, Urine; design: unit not given beside the values; settings: route intravenous
Outline: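 Conditioned female mongrel dogs, postabsorptive, got a 500 mL oral water load 1 h before pentobarbital anesthesia (30 mg/kg iv). After replicate 15-min control collections, compound was given as an iv stat injection.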

Rattus norvegicus [2] = assay: Evaluated for salidiuretic activity measured as sodium ion excretion in Rat, administered orally at a dose of 50 mg/kg; format: functional, Urine; design: unit not given beside the values; settings: route oral
Outline: (§1)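 Female Charles-River rats (150–170 g), overnight on sugar diet with water ad libitum. Compound dissolved in DMF, diluted with water containing Tween 80 (final 4% DMF), given po in 5.0 mL; concurrent vehicle placebo. Three rats per metabolism cage; 0–5 h urine analysed for Na+, K+, Cl-. Values: mequiv × 100 per cage, geometric means of three cages per dose; scored 0–6 by Na+.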

[3] = Compound administered orally at a dose of 5 mg/kg was evaluated for salidiuretic activity measured as sodium ion excretion in Rat; format: organism-based; design: dose 5 mg/kg; settings: Urine; outline: as §1
Rattus norvegicus [4] = assay: Compound administered orally at a dose of 81 mg/kg was evaluated for salidiuretic activity measured as sodium ion excretion in Rat; format: ADME, organism-based, Urine; design: dose 81 mg/kg, route oral; unit not given beside the values; settings: in vivo, po; outline: as §1
[5] = Evaluated for salidiuretic activity measured as sodium ion excretion in Rat, administered orally at a dose of 16.5 mg/kg; format: organism-based; design: dose 16.5 mg/kg; settings: Urine; outline: as §1
Canis familiaris [6] = assay: Compound administered intravenously at a dose of 5 mg/kg was evaluated for salidiuretic activity measured as sodium ion excretion in Dog; Value ranges from 800-899; format: ADME, organism-based, Canis lupus familiaris, Urine; design: dose 5 mg/kg, route intravenous; unit not given beside the values; settings: in vivo, iv
Outline: (§2)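 Conditioned female mongrel dogs, postabsorptive, water-loaded (500 mL po) 1 h before sodium pentobarbital anesthesia (30 mg/kg iv). Bladder catheter; creatinine 4 g sc; phosphate–mannitol buffer pH 7.4 infused (3.0 mL/min) throughout. […] Urine Na+ measured; response scored 0–6.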

Canis familiaris [7] = assay: Compound administered intravenously was evaluated for salidiuretic activity measured as sodium ion excretion in Dog; Value ranges from 0-99; format: ADME, organism-based, Canis lupus familiaris, Urine; settings: in vivo, iv; outline: as §2
Canis familiaris [8] = assay: Compound administered intravenously at a dose of 5 mg/kg was evaluated for salidiuretic activity measured as sodium ion excretion in Dog; Value ranges from 0-99; format: ADME, organism-based, Canis lupus familiaris, Urine; design: dose 5 mg/kg, route intravenous; settings: in vivo, iv; outline: as §2
Canis familiaris [9] = assay: Compound administered intravenously at a dose of 5 mg/kg was evaluated for salidiuretic activity measured as sodium ion excretion in Dog; format: ADME, organism-based, Canis lupus familiaris, Urine; design: dose 5 mg/kg, route intravenous; settings: in vivo, iv; outline: as §2
Canis familiaris [10] = assay: Compound administered intravenously was evaluated for salidiuretic activity measured as sodium ion excretion in Dog; Value ranges from 250-399; format: ADME, organism-based, Canis lupus familiaris, Urine; settings: in vivo, iv; outline: as §2
Canis familiaris [11] = assay: Compound administered intravenously at a dose of 5 mg/kg was evaluated for salidiuretic activity measured as sodium ion excretion in Dog; Value ranges from 100-249; format: ADME, organism-based, Canis lupus familiaris, Urine; design: dose 5 mg/kg, route intravenous; settings: in vivo, iv; outline: as §2
Rattus norvegicus [12] = assay: Compound administered orally at a dose of 1 mg/kg was evaluated for salidiuretic activity measured as sodium ion excretion in Rat; settings: in vivo, po

SMILES | Diuretic activity (Rattus norvegicus [4]) | Diuretic activity (Rattus norvegicus [2]) | Diuretic activity [3] | Diuretic activity [5] | also measured
CC(C)(C)c1c(Cl)cc(CN)c(O)c1Cl.Cl | 2.9 | 2.4 | 0.5 | 1.4 | Diuretic activity (Canis familiaris [1]): 250
Cc1c(Br)c(C)c(CN)c(O)c1Br.Cl | – | 3.3 | 1.4 | 2.7 | Diuretic activity (Canis familiaris [6]): 800
NCc1c(O)ccc(Cl)c1Cl | 1.5 | 1.2 | 0.3 | 0.5 | Diuretic activity (Canis familiaris [1]): 250
Cl.NCc1c(O)c(Cl)c(Cl)c(Cl)c1Cl | – | 3.3 | 1.4 | 2.7 | Diuretic activity (Canis familiaris [1]): 250
COc1c(Cl)c(OC)c(CN)c(O)c1I.Cl | – | 3.3 | 1.4 | 2.7 | Diuretic activity (Canis familiaris [6]): 800
CC(C)(C)c1cc(CN)c(O)c(C(C)(C)C)c1 | – | – | – | – | Diuretic activity (Canis familiaris [7]): 0
CC(C)(C)c1cc(O)c(CN)c(C(C)(C)C)c1.Cl | – | – | – | – | Diuretic activity (Canis familiaris [8]): 0
Cc1cc(Cl)c(C)c(CN)c1O.Cl | – | – | – | – | Diuretic activity (Canis familiaris [7]): 0
CCCc1cc(Cl)c(O)c(CN)c1.Cl | – | 3.3 | 1.4 | 2.7 | Diuretic activity (Canis familiaris [9]): > 900
CC(=O)c1cc(C(C)(C)C)cc(CN)c1O.Cl | – | – | – | – | Diuretic activity (Canis familiaris [10]): 250
COc1c(C(C)(C)C)cc(Cl)c(O)c1CN.Cl | – | – | – | – | Diuretic activity (Canis familiaris [10]): 250
CCCCc1cc(C)c(O)c(CN)c1.Cl | – | – | – | – | Diuretic activity (Canis familiaris [11]): 100
CCc1cc(Cl)c(O)c(CN)c1.Cl | – | 3.3 | 1.4 | 2.7 | Diuretic activity (Canis familiaris [9]): > 900
CCOc1cc(Cl)c(O)c(CN)c1.Cl | – | – | – | – | Diuretic activity (Canis familiaris [10]): 250
Cc1c(C)c(C)c(CN)c(O)c1C.Cl | 2.9 | 2.4 | 0.5 | 1.4 | Diuretic activity (Canis familiaris [1]): 250
CCCc1cc(CN)c(O)c(OC)c1.Cl | – | – | – | – | Diuretic activity (Canis familiaris [1]): 250
COc1cc(Cl)c(OC)c(CN)c1O.Cl | – | – | – | – | Diuretic activity (Canis familiaris [10]): 250
Cl.NCc1cc(-c2ccccc2)cc(Cl)c1O | – | – | – | – | Diuretic activity (Canis familiaris [10]): 250
Cl.NCc1cc(Cl)c(Cl)c(Cl)c1O | – | 3.3 | 1.4 | 2.7 | Diuretic activity (Canis familiaris [1]): 250
CC(C)(C)c1cc(CN)c(O)c(C(F)(F)F)c1.Cl | – | 3.3 | 1.4 | 2.7 | Diuretic activity (Canis familiaris [6]): 800

SMILES | Diuretic activity (Rattus norvegicus [4]) | Diuretic activity (Rattus norvegicus [2]) | Diuretic activity [3] | Diuretic activity [5] | also measured
Cl.NCc1c(O)c(Cl)cc(Cl)c1O | 1.5 | 1.2 | 0.3 | 0.5 | Diuretic activity (Canis familiaris [7]): 0
Cc1c(Cl)cc(CN)c(O)c1C.Cl | – | – | – | – | Diuretic activity (Canis familiaris [7]): 0
CCCCc1ccc(O)c(CN)c1.Cl | < 0.3 | <0.3 | – | – | Diuretic activity (Canis familiaris [8]): 0
Cl.NCc1c(O)c(Cl)cc(Cl)c1F | – | 3.3 | 1.4 | 2.7 | Diuretic activity (Canis familiaris [6]): 800
Cl.NCc1cc(CN)c(Cl)c(Cl)c1O | – | – | – | – | Diuretic activity (Canis familiaris [7]): 0
CCCCCC(C)c1cc(C)c(O)c(CN)c1.Cl (stereo unspecified) | – | – | – | – | Diuretic activity (Canis familiaris [10]): 250
CC(C)c1cc(Cl)c(O)c(CN)c1.Cl | – | 3.6 | 2.6 | 3.3 | Diuretic activity (Canis familiaris [9]): > 900; Diuretic activity (Rattus norvegicus [12]): 0.7
Cl.NCc1cc(F)cc(Cl)c1O | – | – | – | – | Diuretic activity (Canis familiaris [8]): 0
CC(C)(C)c1cc(Br)c(O)c(CN)c1.Cl | – | 3.9 | 3.6 | 4.2 | Diuretic activity (Canis familiaris [9]): > 900; Diuretic activity (Rattus norvegicus [12]): 2.1
NCc1cc(Cl)ccc1O | 1.5 | 1.2 | 0.3 | 0.5 | Diuretic activity (Canis familiaris [1]): 250
Cc1cc(CN)c(O)c(C(C)(C)C)c1.Cl | – | – | – | – | Diuretic activity (Canis familiaris [11]): 100
CCc1cc(CN)c(O)c(CN)c1.Cl | – | – | – | – | Diuretic activity (Canis familiaris [8]): 0
C=C(CC)C(=O)c1ccc(OCC(=O)O)c(Cl)c1Cl [ETHACRYNIC ACID] | < 0.3 | <0.3 | – | – | Diuretic activity (Canis familiaris [9]): > 900
CC(C)(C)c1cc(F)c(O)c(CN)c1.Cl | – | 3.3 | 1.4 | 2.7 | Diuretic activity (Canis familiaris [9]): > 900
CC(C)(C)CC(C)(C)c1cc(Cl)c(O)c(CN)c1.Cl | – | – | – | – | Diuretic activity (Canis familiaris [7]): 0
Cc1c(Cl)c(C)c(CN)c(O)c1CN.Cl.Cl | < 0.3 | <0.2 | – | – | –
Br.Cc1c(O)c(CN)c(Cl)c(C)c1Cl | < 0.3 | <0.2 | – | – | Diuretic activity (Canis familiaris [11]): 100
COc1cc(C)cc(CN)c1O.Cl | – | – | – | – | Diuretic activity (Canis familiaris [11]): 100
CCCc1ccc(O)c(CN)c1.Cl | – | – | – | – | Diuretic activity (Canis familiaris [1]): 250
Cl.NCc1cc(Cl)cc(-c2ccccc2)c1O | – | – | – | – | Diuretic activity (Canis familiaris [1]): 250

SMILES | Diuretic activity (Rattus norvegicus [4]) | Diuretic activity (Rattus norvegicus [2]) | Diuretic activity [3] | Diuretic activity [5] | also measured
COc1cc(Cl)c(Cl)c(CN)c1O.Cl | 1.5 | 1.2 | 0.3 | 0.5 | Diuretic activity (Canis familiaris [11]): 100
CC(C)(c1ccccc1)c1ccc(O)c(CN)c1.Cl | – | – | – | – | Diuretic activity (Canis familiaris [1]): 250
CCc1c(Cl)c(C)c(Cl)c(O)c1CN.Cl | 1.5 | 1.2 | 0.3 | 0.5 | Diuretic activity (Canis familiaris [11]): 100
Cc1cc(N)c(C)c(CN)c1O.Cl.Cl | – | – | – | – | Diuretic activity (Canis familiaris [7]): 0
COc1c(C(C)(C)C)cc(I)c(O)c1CN.Cl | 2.9 | 2.4 | 0.5 | 1.4 | Diuretic activity (Canis familiaris [6]): 800
CC(C)(C)c1cc(CN)c(O)c(Oc2ccc(Cl)cc2)c1.Cl | 2.4 | 1.8 | 0.4 | 0.6 | Diuretic activity (Canis familiaris [11]): 100
CCCc1cc(CN)c(O)c(CCC)c1.Cl | – | – | – | – | Diuretic activity (Canis familiaris [1]): 250
CCCc1cc(C(C)(C)C)cc(CN)c1O.Cl | – | – | – | – | Diuretic activity (Canis familiaris [7]): 0
Cl.NCc1cc(Cl)cc(F)c1O | – | – | – | – | Diuretic activity (Canis familiaris [1]): 250
Cc1cc(C)c(O)c(CN)c1C.Cl | 2.4 | 1.8 | 0.4 | 0.6 | Diuretic activity (Canis familiaris [1]): 250
COc1c(C)c(OC)c(CN)c(O)c1Cl | – | – | – | – | Diuretic activity (Canis familiaris [10]): 250
Cc1c(Cl)c(C)c(CN)c(O)c1Cl.Cl | – | 3.3 | 1.4 | 2.7 | –
Cc1cc(O)c(CN)c(C)c1C.Cl | – | – | – | – | Diuretic activity (Canis familiaris [7]): 0
Cl.NCc1cc(Cl)cc(C(=O)O)c1O | – | – | – | – | Diuretic activity (Canis familiaris [1]): 250
Cc1c(Cl)ccc(O)c1CN.Cl | – | – | – | – | Diuretic activity (Canis familiaris [1]): 250
Cc1cc(Cl)c(Cl)c(CN)c1O.Cl | – | – | – | – | Diuretic activity (Canis familiaris [10]): 250
CCC(C)c1cc(Cl)c(O)c(CN)c1.Cl (stereo unspecified) | – | 3.6 | 2.6 | 3.3 | Diuretic activity (Canis familiaris [6]): 800; Diuretic activity (Rattus norvegicus [12]): 0.7
Cc1c(Cl)c(C(C)(C)C)c(Cl)c(O)c1CN.Cl | 2.9 | 2.4 | 0.5 | 1.4 | –
Cc1cc(Cl)cc(CN)c1O.Cl | – | – | – | – | Diuretic activity (Canis familiaris [11]): 100

Now from value to molecule, other results behind:

Diuretic activity (Rattus norvegicus [4]) | SMILES | Diuretic activity (Rattus norvegicus [2]) | Diuretic activity [3] | Diuretic activity [5] | also measured
2.9 | Cl.NCc1cc(I)cc(I)c1O | 2.4 | 0.5 | 1.4 | Diuretic activity (Canis familiaris [6]): 800
< 0.3 | CCCCc1cc(I)c(O)c(CN)c1.Cl | <0.2 | – | – | Diuretic activity (Canis familiaris [11]): 100
2.4 | Cl.NCc1cc(Cl)cc(I)c1O | 1.8 | 0.4 | 0.6 | Diuretic activity (Canis familiaris [6]): 800
2.4 | CCOC(=O)c1cc(I)c(O)c(CN)c1.Cl | 1.8 | – | – | Diuretic activity (Canis familiaris [1]): 250
2.4 | Cc1cc(Cl)c(O)c(CN)c1.Cl | 1.8 | 0.4 | 0.6 | Diuretic activity (Canis familiaris [11]): 100
2.9 | CCC(C)(C)c1cc(I)c(O)c(CN)c1.Cl | 2.4 | 0.5 | 1.4 | Diuretic activity (Canis familiaris [6]): 800
1.5 | CC(C)Cc1cc(I)c(O)c(CN)c1.Cl | 1.2 | 0.3 | 0.5 | Diuretic activity (Canis familiaris [11]): 100
2.9 | CCC(C)c1cc(I)c(O)c(CN)c1.Cl (stereo unspecified) | 2.4 | 0.5 | 1.4 | Diuretic activity (Canis familiaris [9]): > 900
